The test system of assay [1] is Nucleic Acid. As to the kind of experiment: Inhibitory activity against DNA polymerase III (DNA pol III) of Staphylococcus aureus at a concentration of 500 uM. Type of assay: nucleic-acid assay. A digest of the protocol: (§1)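 S. aureus pol III was PCR-cloned into pET15, expressed in BL21 (1 mM IPTG), and purified on HiTrapQ then HiTrap Blue. Enzyme-started, it ran 30 min at 30 °C and was stopped with cold TCA/NaPPi. Incorporation was read by filter capture and scintillation counting.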

Assay [2] has as its system Nucleic Acid. As to the kind of experiment: Inhibitory activity against DNA polymerase III (DNA pol III) of Staphylococcus aureus. In kind it is nucleic-acid assay. A digest of the protocol: as §1
A further assay relates to Enterococcus faecium. As to the kind of experiment: Antibacterial activity against Enterococcus faecium. In kind it is functional. Put shortly:
(§2)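 Broth microdilution MIC against B. subtilis F2, E. faecium RLA-1, S. aureus MB2865 and S. pneumoniae MCL5350. Compounds were DMSO stocks, serially 2-fold diluted from 100 μM final, at 5% final DMSO, with a DMSO vehicle control. Wells were inoculated from cultures diluted in PBS and incubated overnight at 37 °C. MIC was scored visually as the lowest concentration preventing growth.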

The next assay relates to Staphylococcus aureus. In words: Antibacterial activity against Staphylococcus aureus. In kind it is functional. A digest of the protocol: as §2
Another assay relates to Streptococcus pneumoniae. In words: Antibacterial activity against Streptococcus pneumoniae. Type of assay: functional. Put shortly:
as §2

For another assay, the system named is Bacillus subtilis. In words: Antibacterial activity against Bacillus subtilis. Type of assay: functional. A digest of the protocol: as §2
For assay [3], the system named is Nucleic Acid. In words: Inhibitory activity against DNA polymerase III (DNA pol III) of Staphylococcus aureus at a concentration of 500 uM; NA means Inactive. Type of assay: nucleic-acid assay. A digest of the protocol: as §1

Structures are written as SMILES. In brackets after ≈: the same amount, converted by molar mass. Activity calls are given as the source filed them. The rule behind the calls is not given here.

The text below walks through data of ChEMBL document CHEMBL1145030, “Novel pyrazolo[3,4-d]pyrimidine-based inhibitors of Staphlococcus aureus DNA polymerase III: design, synthesis, and biological evaluation” (J Med Chem, 2003).

Regarding `COc1ccc(CNc2nc(O)c3c[nH]nc3n2)cc1`, the inhibition in the assay with Nucleic Acid [1] turned out to be 10%.
On the same count and under the same terms, the figure for `Oc1[nH]c(NCc2ccc(F)c(Cl)c2)nc2nncc1-2` is 24%.
For the compound `Cc1ccc(Nc2nc(O)c3c[nH]nc3n2)cc1Br`, the concentration for half-maximal inhibition (IC50) in the assay with Nucleic Acid [2] stood at 129 µM. In the assay on Nucleic Acid [1], this compound came in with an inhibition of 69%. The MIC in the assay on Enterococcus faecium was found to be 16 µg/mL (≈ 50 µM); against Staphylococcus aureus, 8 µg/mL (≈ 25 µM); against Streptococcus pneumoniae, 8 µg/mL (≈ 25 µM); in the assay with Bacillus subtilis, 8 µg/mL (≈ 25 µM).
In the assay on Nucleic Acid [2], `Cc1ccc(Nc2nc(O)c3c[nH]nc3n2)cc1I` registered an IC50 of 71 µM. Also, in the assay on Nucleic Acid [1], the inhibition is 86%. Also, the minimal inhibitory concentration (MIC) in the assay with Enterococcus faecium turned out to be 18 µg/mL (≈ 49 µM); against Staphylococcus aureus, 9 µg/mL (≈ 24.5 µM); in the assay with Streptococcus pneumoniae, 9 µg/mL (≈ 24.5 µM); in the assay with Bacillus subtilis, 9 µg/mL (≈ 24.5 µM).
In turn, `Cc1ccc(CNc2nc(O)c3c[nH]nc3n2)c(C)c1` gave an inhibition in the assay on Nucleic Acid [3] of 12%.
`Cc1ccc(Nc2nc(O)c3c[nH]nc3n2)cc1C`: the inhibition in the assay on Nucleic Acid [1] was determined as 36%. Also, the MIC came to 26 µg/mL (≈ 102 µM) against Streptococcus pneumoniae and 13 µg/mL (≈ 50.9 µM) in the assay on Bacillus subtilis.
In turn, `Oc1[nH]c(NCc2ccc(Cl)c(Cl)c2)nc2nncc1-2` returned a concentration for half-maximal inhibition (IC50) with Nucleic Acid [2] of 108 µM. In the assay with Nucleic Acid [1], this compound registered an inhibition of 58%.
As for `Oc1[nH]c(NCc2ccccc2Cl)nc2nncc1-2`, the NA result in the assay with Nucleic Acid [3] was “inactive”.
Consider `Cc1ccc(Nc2nc(O)c3c[nH]nc3n2)cc1Cl`, for which the 50% inhibitory concentration (IC50) with Nucleic Acid [2] was 214 µM. The same compound showed an inhibition in the assay on Nucleic Acid [1] of 62%. Besides, the minimum inhibitory concentration (MIC) against Enterococcus faecium is 28 µg/mL (≈ 102 µM); in the assay on Staphylococcus aureus, 14 µg/mL (≈ 50.8 µM); in the assay with Streptococcus pneumoniae, 14 µg/mL (≈ 50.8 µM); in the assay on Bacillus subtilis, 7 µg/mL (≈ 25.4 µM).
For `COc1cccc(CNc2nc(O)c3c[nH]nc3n2)c1`, the NA result in the assay with Nucleic Acid [3] was “inactive”.
The same measure, in the same setting: for `CC(C)c1ccc(CNc2nc(O)c3c[nH]nc3n2)cc1` the value was “inactive”.
Regarding `Oc1[nH]c(NCc2ccc(Br)cc2)nc2nncc1-2`, in the assay on Nucleic Acid [1], the inhibition was determined as 23%.
On to `Oc1[nH]c(NCc2cccc(C(F)(F)F)c2)nc2nncc1-2`, for which the NA entry in the assay on Nucleic Acid [3] is “inactive”.
`Oc1[nH]c(NCc2ccccc2)nc2nncc1-2`: the inhibition in the assay with Nucleic Acid [1] stood at 32%.
In the assay on Nucleic Acid [2], `CCc1cc(Nc2nc(O)c3c[nH]nc3n2)ccc1C` showed an IC50 of 68 µM. Besides, the inhibition in the assay with Nucleic Acid [1] stood at 88%. In addition, the MIC was found to be 13 µg/mL (≈ 48.3 µM) with Enterococcus faecium, 27 µg/mL (≈ 100 µM) against Staphylococcus aureus, 13 µg/mL (≈ 48.3 µM) in the assay with Streptococcus pneumoniae and 7 µg/mL (≈ 26 µM) against Bacillus subtilis.

The inhibition is the change of the read-out against control, counted positive when it falls. Low readings indicate little suppression, high ones strong suppression. What is called IC50 is the concentration that gives 50% inhibition. As a reminder, the MIC is the least concentration at which growth counts as inhibited. Low values mean greater potency, high ones weaker potency.
